Here are results for one protein from ChEMBL document CHEMBL1811872, “Tryptophan 2,3-dioxygenase (TDO) inhibitors. 3-(2-(pyridyl)ethenyl)indoles as potential anticancer immunomodulators” (J Med Chem, 2011).

Substrate in the data set: N[C@@H](Cc1c[nH]c2ccccc12)C(=O)O
Description: Activity of human recombinant TDO expressed in Escherichia coli BL21 using L-tryptophan as substrate by measuring conversion of N-formylkynurenine into kynurenine per mg of protein after 30 mins by Michaelis-Menten steady state analysis. A digest of the protocol:
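Crude extract of E. coli overexpressing recombinant human TDO (~3 μg total protein) was added to prewarmed mix: 50 mM phosphate pH 7.5, 20 mM ascorbate, 10 μM methylene blue, 500 IU/mL catalase and varied L-Trp. Run at 37 °C, stopped with TCA at 2 and 4 min, then 65 °C for 30 min. Kynurenine was read at 480 nm with Ehrlich's reagent against a kynurenine standard curve; rate taken from 2–4 min.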

B1: Tryptophan 2,3-dioxygenase (Homo sapiens), P48775 (protein)
chain: MSGCPFLGNNFGYTFKKLPVEGSEEDKSQTGVNRASKGGLIYGNYLHLEKVLNAQELQSETKGNKIHDEHLFIITHQAYELWFKQILWELDSVREIFQNGHVRDERNMLKVVSRMHRVSVILKLLVQQFSILETMTALDFNDFREYLSPASGFQSLQFRLLENKIGVLQNMRVPYNRRHYRDNFKGEENELLLKSEQEKTLLELVEAWLERTPGLEPHGFNFWGKLEKNITRGLEEEFIRIQAKEESEEKEEQVAEFQKQKEVLLSLFDEKRHEHLLSKGERRLSYRALQGALMIYFYREEPRFQVPFQLLTSLMDIDSLMTKWRYNHVCMVHRMLGSKAGTGGSSGYHYLRSTVSDRYKVFVDLFNLSTYLIPRHWIPKMNPTIHKFLYTAEYCDSSYFSSDESD
In the case of B1, the Km (in general, the concentration of substrate that gives half-maximal velocity) came to 167 µM and the Vmax (in general, the rate approached at saturating substrate) came to 97 µM/s.
